Measured values from ChEMBL document CHEMBL1150285, “Combination of non-natural D-amino acid derivatives and allophenylnorstatine-dimethylthioproline scaffold in HIV protease inhibitors have high efficacy in mutant HIV” (J Med Chem, 2008).

Assays:
[1] = Selectivity index, ratio of CC50 for human MT4 cells to EC50 for HIV1 3B; conditions: MT4 cells
[2] = tested on: Human immunodeficiency virus 1; assay: Antiviral activity against wild type HIV1 NL432; format: functional, organism-based; conditions: Human immunodeficiency virus 1, NL432
[3] = target: Protease (Human immunodeficiency virus 1) (UniProt Q9YQ12); conditions: at 1 nM
Chain of Protease (Human immunodeficiency virus 1) (Q9YQ12 as listed by the source): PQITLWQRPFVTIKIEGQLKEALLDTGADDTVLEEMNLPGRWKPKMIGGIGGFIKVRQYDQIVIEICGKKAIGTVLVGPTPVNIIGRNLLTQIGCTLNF

[4] = Cytotoxicity against human MT4 cells by MTT assay; format: cell-based
[5] = tested on: Human immunodeficiency virus 1; assay: microbe, parasite or virus in culture; format: functional, organism-based; conditions: Human immunodeficiency virus 1, NL432
[6] = tested on: Human immunodeficiency virus 1; assay: microbe, parasite or virus in culture; format: functional, organism-based; conditions: Human immunodeficiency virus 1, NL432; remark: listed apart in the source
[7] = tested on: Human immunodeficiency virus 1; assay: Antiviral activity against HIV1 3B in human MT4 cells assessed as inhibition of viral-induced cytopathic effect by MTT method; format: functional, organism-based; conditions: Human immunodeficiency virus 1, 3B
[8] = tested on: Human immunodeficiency virus 1; assay: Ratio of EC50 for nelfinavir-resistant HIV1 NL432 to EC50 for wild-type HIV1 NL432; format: functional
[9] = tested on: Human immunodeficiency virus 1; assay: Antiviral activity against nelfinavir-resistant HIV1 NL432; format: functional, organism-based; conditions: Human immunodeficiency virus 1, NL432
[10] = tested on: Human immunodeficiency virus 1; assay: Antiviral activity against HIV1 3B in presence of 10% fetal calf serum and alpha1 acid glycoprotein; format: functional, organism-based; conditions: Human immunodeficiency virus 1, 3B
[11] = target: Protease (Human immunodeficiency virus 1, UniProt Q9YQ12); assay: Inhibition of HIV1 protease
Chain of Protease (Q9YQ12 whole entry): as the sequence (Q9YQ12 as listed by the source) above
Outline: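 HIV-1 protease (2 µg/mL stock in pH 5.5 acetate buffer) was mixed with test compound (10 nM solution in DMSO) in MES-NaOH buffer, pH 5.5, containing DTT, EDTA and NaCl. The mixture was preincubated 5 min at 37 °C, then started with substrate H-Lys-Ala-Arg-Val-Tyr*Phe(p-NO₂)-Glu-Ala-Nle-NH₂. After 60 min at 37 °C, the reaction was stopped with 1N HCl.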

[12] = tested on: Human immunodeficiency virus 1; assay: Antiviral activity against HIV1 3B in presence of 10% fetal calf serum; format: functional, organism-based; conditions: Human immunodeficiency virus 1, 3B

SMILES | selectivity ratio [1] | EC50 [2] | inhibition [3] | CC50 [4] | EC50 [5] | EC50 [6] | EC50 [7] | Ratio EC50 [8] | EC50 [9] | EC50 [10] | IC50 [11] | EC50 [12]
CC(=O)N[C@H](CS(=O)(=O)c1ccc(Cl)cc1)C(=O)N[C@@H](Cc1ccccc1)[C@H](O)C(=O)N1CSC(C)(C)[C@H]1C(=O)NCc1ccccc1C | 380 | 88 nM | 80% | 18000 nM | 19 nM | 44 nM | 47 nM | 0.11 | 9.6 nM | 1270 nM | 0.22 nM | 27 nM
COc1ccc(CSC[C@@H](NC(C)=O)C(=O)N[C@@H](Cc2ccccc2)[C@H](O)C(=O)N2CSC(C)(C)[C@H]2C(=O)NCc2ccccc2C)cc1 | 1300 |  | 87% |  |  |  |  | 0.14 |  | 89 nM | 0.18 nM | 
CC(=O)N[C@H](CS(=O)(=O)c1ccc(F)cc1)C(=O)N[C@@H](Cc1ccccc1)[C@H](O)C(=O)N1CSC(C)(C)[C@H]1C(=O)NCc1ccccc1C | > 270 |  | 79% | > 28000 nM |  |  | 105 nM |  |  |  | 0.27 nM | 
COc1ccc(CSC[C@@H](NS(C)(=O)=O)C(=O)N[C@@H](Cc2ccccc2)[C@H](O)C(=O)N2CSC(C)(C)[C@H]2C(=O)NCc2ccccc2C)cc1 | 1100 | 16 nM | 77% | 10000 nM | 23 nM | 20 nM | 9.3 nM | 0.04 | 0.67 nM | 94 nM | 0.26 nM | 9.4 nM
CC(=O)N[C@H](COCc1ccccc1)C(=O)N[C@@H](Cc1ccccc1)[C@H](O)C(=O)N1CSC(C)(C)[C@H]1C(=O)NCc1ccccc1C | > 1400 | 23 nM | 64% | > 30000 nM | 44 nM | 77 nM | 21 nM | 0.28 | 6.5 nM | 278 nM | 0.39 nM | 20 nM
Cc1ccccc1CNC(=O)[C@H]1N(C(=O)[C@@H](O)[C@H](Cc2ccccc2)NC(=O)[C@@H](COCc2ccccc2)NS(C)(=O)=O)CSC1(C)C | 850 | 22 nM | 59% | 17000 nM | 92 nM | 90 nM | 20 nM | 0.1 | 2.3 nM | 90 nM | 0.56 nM | 20 nM
